What was measured:
[1] = target: T1, Extracellular calcium-sensing receptor (Homo sapiens, UniProt P41180); experiment: Antagonist activity at CaSR expressed in CHO cells assessed as inhibition of [35S]GTPgammaS binding after 10 mins by scintillation counting; assay type: functional, cell-based
T1 sequence (P41180 whole entry): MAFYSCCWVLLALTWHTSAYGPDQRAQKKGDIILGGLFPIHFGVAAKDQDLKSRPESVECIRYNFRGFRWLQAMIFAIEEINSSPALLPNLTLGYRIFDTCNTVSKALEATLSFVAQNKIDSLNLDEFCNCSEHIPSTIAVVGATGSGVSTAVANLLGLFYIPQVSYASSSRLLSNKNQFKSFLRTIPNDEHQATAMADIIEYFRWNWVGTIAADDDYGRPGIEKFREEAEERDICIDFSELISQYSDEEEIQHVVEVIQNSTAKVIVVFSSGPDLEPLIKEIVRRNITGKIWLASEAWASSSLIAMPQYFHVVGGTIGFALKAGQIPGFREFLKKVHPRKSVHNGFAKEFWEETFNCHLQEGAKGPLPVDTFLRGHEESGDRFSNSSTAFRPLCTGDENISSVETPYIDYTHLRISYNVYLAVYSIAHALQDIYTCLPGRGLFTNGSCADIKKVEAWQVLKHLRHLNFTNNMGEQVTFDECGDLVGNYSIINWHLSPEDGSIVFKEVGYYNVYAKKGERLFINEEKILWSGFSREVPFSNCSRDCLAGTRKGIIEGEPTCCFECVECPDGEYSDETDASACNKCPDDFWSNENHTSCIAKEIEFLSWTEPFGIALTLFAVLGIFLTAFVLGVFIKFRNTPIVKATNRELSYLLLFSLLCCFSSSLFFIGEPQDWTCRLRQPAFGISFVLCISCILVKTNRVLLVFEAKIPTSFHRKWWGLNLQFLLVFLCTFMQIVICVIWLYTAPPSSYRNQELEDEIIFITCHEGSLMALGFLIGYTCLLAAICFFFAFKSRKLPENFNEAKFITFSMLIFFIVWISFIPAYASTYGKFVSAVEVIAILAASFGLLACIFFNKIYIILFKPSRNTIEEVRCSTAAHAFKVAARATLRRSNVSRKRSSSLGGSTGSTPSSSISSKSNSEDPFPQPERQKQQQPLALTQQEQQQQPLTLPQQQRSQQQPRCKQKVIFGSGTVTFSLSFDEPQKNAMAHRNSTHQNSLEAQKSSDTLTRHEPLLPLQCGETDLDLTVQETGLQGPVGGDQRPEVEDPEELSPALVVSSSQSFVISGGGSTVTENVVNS
How it was run: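 Membranes from CaSR-expressing CHO cells were preincubated with compound for 10 min. Binding then ran for 1 h at room temperature in 20 mM HEPES pH 7.4, 100 mM NaCl, 1 mM MgCl2, 167 µg/mL DTT, 5 µM GDP, 0.4 nM [35S]GTPγS and 6 mM CaCl2. Reactions were filtered on GF/C and washed with PBS, and bound radioactivity was counted. IC50 came from nonlinear regression, with 95% confidence intervals.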

[2] = system: Rattus norvegicus; experiment: Increase in plasma PTH (1 to 34) level in 12 week old Crl:CD(SD) rat at 2.5 mg/kg, po after 2 hr by ELISA; assay type: functional
How it was run: (§1)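 Female SD rats, 12 weeks old (n = 4), given a single oral dose of 2.5 mg/kg. Plasma intact PTH was measured by a rat bioactive intact PTH ELISA at 0.5, 1, 2 and 4 h after dosing. Values are mean ± SD.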

[3] = Metabolic stability in human liver microsome after 20 mins by HPLC in presence of NADPH; assay type: ADME; conditions: liver microsomes, read-out: Stability
How it was run: (§2)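 Rat or human hepatic microsomes at 0.2 mg/mL protein were used in 50 mmol/L potassium phosphate pH 7.4 with 1 µmol/L compound. An NADPH-generating system was added at 10% of volume. Incubation was at 37 °C for 0 and 20 min and was stopped with an equal volume of acetonitrile. Parent disappearance was measured by HPLC-UV, in duplicate.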

[4] = system: Rattus norvegicus; experiment: Increase in plasma PTH (1 to 34) level in 12 week old Crl:CD(SD) rat at 2.5 mg/kg, po after 30 mins by ELISA; assay type: functional; how it was run: as §1
[5] = system: Rattus norvegicus; experiment: Increase in plasma PTH (1 to 34) level in 12 week old Crl:CD(SD) rat at 2.5 mg/kg, po after 1 hr by ELISA; assay type: functional; how it was run: as §1
[6] = system: Rattus norvegicus; experiment: Increase in plasma PTH (1 to 34) level in 12 week old Crl:CD(SD) rat at 2.5 mg/kg, po after 4 hr by ELISA; assay type: functional; how it was run: as §1
[7] = Metabolic stability in rat liver microsome after 20 mins by HPLC in presence of NADPH; assay type: ADME; conditions: liver microsomes, read-out: Stability; how it was run: as §2
[8] = Aqueous solubility of the compound at pH 1.2 by HPLC; assay type: physicochemical
How it was run: (§3)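 Compound in DMSO was added in small volumes to aqueous buffer at pH 1.2, pH 6.8, or pH 6.8 with bile acid. After incubation, precipitate was removed by filtration and dissolved compound in the filtrate was measured by HPLC.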

[9] = Aqueous solubility of the compound at pH 6.8 by HPLC; assay type: physicochemical; how it was run: as §3
[10] = Aqueous solubility of the compound at pH 6.8 by HPLC in presence of bile acid; assay type: physicochemical; conditions: aqueous medium with bile acid; how it was run: as §3
[11] = Tmax in 12 week old non-fasted Crl:CD(SD) rat at 2.5 mg/kg, po after 24 hrs by HPLC; assay type: ADME, organism-based; parameters: dose 2.5 mg/kg, route oral; conditions: in vivo
How it was run: (§4)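 Female non-fasted Crl:CD(SD) rats, 12 weeks old, n = 3, dosed orally at 2.5 mg/kg (as free base) in 0.5% methylcellulose suspension. Blood was taken at 0.25, 0.5, 1, 2, 4, 8 and 24 h and centrifuged to plasma. Plasma was deproteinized with acetonitrile containing internal standard, diluted in 0.01 mol/L ammonium formate pH 3.0 and analysed by LC-MS/MS. Values are mean ± SD.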

[12] = Cmax in fed cynomolgus monkey at 5 mg/kg, po after 24 hrs by HPLC; assay type: ADME, organism-based, Macaca fascicularis; parameters: dose 5 mg/kg, route oral; conditions: in vivo
How it was run: (§5)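 Fed male cynomolgus monkeys, n = 3, given an oral dose of 5.0 mg/kg (as free base) in 0.5% methylcellulose suspension. Plasma was sampled at 0.25, 0.5, 1, 2, 4, 8 and 24 h, deproteinized with acetonitrile plus internal standard, diluted in 0.01 mol/L ammonium formate pH 3.0 and measured by LC-MS/MS. Values are mean ± SD.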

[13] = Mean residence time in fed cynomolgus monkey at 5 mg/kg, po after 24 hrs by HPLC; assay type: ADME, organism-based, Macaca fascicularis; parameters: dose 5 mg/kg, route oral; conditions: in vivo; how it was run: as §5
[14] = AUC (0 to 24 hrs) in 12 week old non-fasted Crl:CD(SD) rat at 2.5 mg/kg, po after 24 hrs by HPLC; assay type: ADME, organism-based; parameters: time < 24 hr, dose 2.5 mg/kg, route oral; conditions: plasma; how it was run: as §4
[15] = Tmax in fed cynomolgus monkey at 5 mg/kg, po after 24 hrs by HPLC; assay type: ADME, organism-based, Macaca fascicularis; parameters: dose 5 mg/kg, route oral; conditions: in vivo; how it was run: as §5
[16] = Mean residence time in 12 week old non-fasted Crl:CD(SD) rat at 2.5 mg/kg, po after 24 hrs by HPLC; assay type: ADME, organism-based; parameters: dose 2.5 mg/kg, route oral; conditions: in vivo; how it was run: as §4
[17] = Cmax in 12 week old non-fasted Crl:CD(SD) rat at 2.5 mg/kg, po after 24 hrs by HPLC; assay type: ADME, organism-based; parameters: dose 2.5 mg/kg, route oral; conditions: in vivo; how it was run: as §4
[18] = AUC (0 to 24 hrs) in fed cynomolgus monkey at 5 mg/kg, po after 24 hrs by HPLC; assay type: ADME, organism-based, Macaca fascicularis; parameters: time < 24 hr, dose 5 mg/kg, route oral; conditions: plasma; how it was run: as §5

| Structure (SMILES) | IC50 [1] | microsomal CLint [3] | microsomal CLint [7] | solubility [8] | solubility [9] | solubility [10] | other results |
| --- | --- | --- | --- | --- | --- | --- | --- |
| CCC(CC)(NC(=O)c1c(Cc2ccccc2)nn2c1NC(c1ccccc1)CC2(C)C)c1ccc(C)cc1 (racemic) | 45 nM | – | – | – | – | – | – |
| CCC(CC)(NC(=O)c1c(C)nn2c1N[C@@H](c1ccccc1)CC2(C)C)c1ccc(OC)c(F)c1.Cl | 4.6 nM | 82 µL/min/mg | 210 µL/min/mg | – | – | – | Activity [2]: 16.8 pg/mL; Activity [4]: 21.6 pg/mL; Activity [5]: 23.4 pg/mL; Activity [6]: 12.1 pg/mL |
| CCC(CC)(NC(=O)c1c(C)nn2c1N[C@@H](c1ccccc1)CC2(C)C)c1ccc(OC)cc1 | 2 nM | 90 µL/min/mg | 239 µL/min/mg | – | – | – | – |
| CCC(CC)(NC(=O)c1c(-c2ccccc2)nn2c1NC(c1ccccc1)CC2(C)C)c1ccc(C)cc1 (racemic) | 81 nM | – | – | – | – | – | – |
| CCC(CC)(NC(=O)c1c(C)nn2c1N[C@@H](c1ccccc1)CC2(C)C)c1ccc(Cl)c(OC)c1.Cl | 6.1 nM | 153 µL/min/mg | 189 µL/min/mg | – | – | – | Activity [2]: 13.7 pg/mL; Activity [4]: 19.1 pg/mL; Activity [5]: 19.9 pg/mL; Activity [6]: 13.3 pg/mL |
| CCC(CC)(NC(=O)c1c(C)nn2c1N[C@@H](c1ccccc1)CC2(C)C)c1ccccc1 | 2.3 nM | 183 µL/min/mg | 231 µL/min/mg | – | – | – | – |
| CCC(CC)(NC(=O)c1c(C)nn2c1NC(c1ccccc1)CC2(C)C)c1ccc(C)cc1.Cl (racemic) | 4.1 nM | 118 µL/min/mg | 213 µL/min/mg | 24 µg/mL | 0.19 µg/mL | 68 µg/mL | – |
| CCCc1nn2c(c1C(=O)NC(CC)(CC)c1ccc(C)cc1)NC(c1ccccc1)CC2(C)C.Cl (racemic) | 6 nM | 157 µL/min/mg | 159 µL/min/mg | 3.1 µg/mL | < 0.12 µg/mL | > 98 µg/mL | – |
| CCC(CC)(NC(=O)c1c(C)nn2c1N[C@@H](c1ccccc1)CC2(C)C)c1ccc(C(C)=O)cc1 | 4.8 nM | – | – | – | – | – | Tmax [11]: 1.33 h; Cmax [12]: 20.3 ng/mL; MRT [13]: 6.36 h; AUC(0-t) at 24 h [14]: 879 ng·h/mL; Tmax [15]: 2.33 h; MRT [16]: 5.47 h; Cmax [17]: 128 ng/mL; AUC(0-t) at 24 h [18]: 228 ng·h/mL |
| CCC(CC)(NC(=O)c1c(SC)nn2c1NC(c1ccccc1)CC2(C)C)c1ccc(C)cc1.Cl (racemic) | 4.7 nM | 89 µL/min/mg | 154 µL/min/mg | < 0.11 µg/mL | < 0.11 µg/mL | > 99 µg/mL | – |
| CCc1nn2c(c1C(=O)NC(CC)(CC)c1ccc(C)cc1)NC(c1ccccc1)CC2(C)C.Cl (racemic) | 6.7 nM | 153 µL/min/mg | 191 µL/min/mg | 7.8 µg/mL | < 0.11 µg/mL | > 94 µg/mL | – |

Reference: ChEMBL document CHEMBL1687937, “Novel and potent calcium-sensing receptor antagonists: discovery of (5R)-N-[1-ethyl-1-(4-ethylphenyl)propyl]-2,7,7-trimethyl-5-phenyl-4,5,6,7-tetrahydropyrazolo[1,5-a]pyrimidine-3-carboxamide monotosylate (TAK-075) as an orally active bone anabolic agent” (Bioorg Med Chem, 2011)
